# Assay outcomes deposited in PubChem by several laboratories.
# NTR1 ag – activates human neurotensin receptor 1; P30989; NTR1-U2OS beta-arrestin-GFP spot imaging, agonist mode; activation, % at 20 µM; 330,000 tested, 0.17% active;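 active = activation at or above 40% of the spot to cytoplasm intensity ratio, with at least 20 cells analyzed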
# Target sequence (P30989 whole entry, looked up): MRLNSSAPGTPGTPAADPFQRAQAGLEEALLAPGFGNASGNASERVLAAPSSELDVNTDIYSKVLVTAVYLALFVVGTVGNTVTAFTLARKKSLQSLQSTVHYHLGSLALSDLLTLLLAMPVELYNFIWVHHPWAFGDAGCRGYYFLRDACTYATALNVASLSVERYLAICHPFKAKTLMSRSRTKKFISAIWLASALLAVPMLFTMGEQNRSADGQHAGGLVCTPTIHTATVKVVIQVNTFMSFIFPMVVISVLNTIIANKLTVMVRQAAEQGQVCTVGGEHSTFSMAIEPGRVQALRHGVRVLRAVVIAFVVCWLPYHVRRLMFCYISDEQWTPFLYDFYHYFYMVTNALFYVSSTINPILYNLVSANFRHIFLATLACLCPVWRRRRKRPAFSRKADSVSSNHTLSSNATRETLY
# MC4R ag barr – activates human MC4R beta-arrestin recruitment | activation, % at 8.9 µM | AID 540308 | 360,000 tested, 0.98% active | P32245 | U2OS MC4R beta-arrestin complementation, luminescence; percent of melanotan II response, DMSO zero;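 active = activation above a per-plate cutoff, the mean activation of sample wells on that plate plus 3 SD, cut at about 8% in these data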
# MC4R antagonist – blocks human MC4R cAMP signaling; P32245; MC4R-expressing cells, MTII-stimulated cAMP, LANCE TR-FRET; inhibition, % at 6.5 µM; 360,000 tested, 0.48% active; AID 540295;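 active = inhibition above its plate's cutoff, the mean of tested wells on that plate plus 3 SD, cut at about 29% in these data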
#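 Material: human MC4R-expressing U2OS cells. Probe or stimulus: Melanotan II challenge. Dosing: 6.5 µM single dose. Times: 30-min compound, 1-h challenge, 1-h detection, room temperature. Technique: TR-FRET with Eu-cAMP and labeled anti-cAMP, 671 nm. Replication: singlicate.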
# Exocytosis inh – blocks lytic granule exocytosis; TALL-104 LAMP-1 surface exposure, flow cytometry; cells stimulated with thapsigargin and PMA; inhibition, % at 10 µM; 360,000 tested, 0.66% active; AID 651702;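 active = inhibition above about 55%, limit read from the data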
# HGIII-sPLA2 inh – Blocks human group III sPLA2 activity | inhibition, % at 12.2 µM | Q9NZ20 | 370,000 tested, 0.56% active | QFRET BODIPY PC-A2 liposome hydrolysis, fluorescence;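 active = inhibition above mean plus 3 SD of compounds lying within the high and low control bounds, cut at about 19% in these data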
# Bfl-1 A1 inh – inhibitors of the anti-apoptotic protein A1, read as caspase activation; MEF A1-2A-BIM cells, Caspase-Glo 3/7 luminescence, 3 h; percent of clofoctol response, vehicle zero; caspase activation, % (test concentration not listed); 330,000 tested, 0.066% active; AID 2462;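 active = over half of replicate activation scores above 10%, or exactly half above 10 with the replicate mean above 10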
# MC4R barr ag – human MC4R beta-arrestin agonism confirmation. shares compounds with MC4R ag barr. U2OS MC4R beta-arrestin recruitment, luminescence; scaled DMSO 0%, Melanotan II 100%. activation, % at 8.9 µM. 2,400 tested, 31% active;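 active = mean activation across replicates above the hit cutoff set in the earlier primary screen, cut at about 8% in these data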
# MOR-DOR barr ag – activates mu-delta opioid heterodimer, MC4R agonist counter-screen. shares compounds with MC4R ag barr. U2OS PathHunter beta-arrestin, beta-gal luminescence; percent of deltorphin B response, DMSO zero. activation, % at 9.2 µM. 2,400 tested, 5.8% active. AID 602194;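 active = mean activation across replicates exceeds the hit threshold derived in the earlier primary screen, cut at about 18% in these data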
# Numbers stand for hits; . = inactive; / = not tested or not shown. Hits are enriched below; roughly 2.5% of the tested compounds scored in any of these assays.
SMILES,NTR1 ag,MC4R ag barr,MC4R antagonist,Exocytosis inh,HGIII-sPLA2 inh,Bfl-1 A1 inh,MC4R barr ag,MOR-DOR barr ag
O=Cc1ccc(Oc2ncccn2)cc1,.,.,.,.,.,.,/,/
CCOc1cc(NC(=S)NCC(C)C)c(OCC)cc1NC(=O)c1cccs1,.,14.6,.,.,.,/,.,.
COc1cccc(CN2CC(O)=C(c3nc(-c4ccc(Cl)cc4)cs3)C2=N)c1,.,.,.,.,.,.,/,/
COc1ccccc1-c1cc(C(=O)Nc2cc(C)n(Cc3ccc(Cl)cc3)n2)no1,.,20.8,.,.,.,.,15.2,.
CC(=O)c1ccc2c(c1)Cc1cc(C(C)=O)ccc1-2,.,14.1,.,.,.,.,.,.
O=S(=O)(NCc1ccc(C(F)(F)F)cc1)c1ccc(-n2cnnn2)cc1,.,.,.,.,.,.,/,/
COc1ccc(Oc2c(Br)cnn(Cc3cccc4ccccc34)c2=O)cc1,/,/,/,/,.,/,/,/
CCc1ccc(/C=C2/C(=O)N(c3ccccc3)C(=S)N2CC(=O)OC)s1,.,10,.,.,.,.,.,.
O=C(OCCN1CCCC12CCC(c1ccccc1)CC2)c1ccccc1 (stereo unspecified),/,/,/,/,.,/,/,/
COC(=O)c1cc(OC)c(OC)cc1NC(=O)Nc1ccc(OC)cc1,.,14,.,.,.,.,.,.
CC(C)CC(CCOCCO)NC(=O)OCc1ccccc1[N+](=O)[O-] (stereo unspecified),/,/,/,/,.,/,/,/
O=C(OCc1ccccc1)/C(=C/c1cccc2ccccc12)NC(=O)c1ccccc1,.,14.0,.,.,.,.,.,.
Cn1c(SCC(=O)Nc2cccc(Br)c2)nnc1-c1cc2ccccc2o1,.,11,.,.,.,/,.,.
Cc1ccc(C(C)C)c(OCc2nn(CC(=O)c3ccc(Cl)cc3)c3[n+]2CCCCC3)c1,.,40.5,.,.,.,.,18.6,34.3
O=S(=O)(Nc1ccc(Cl)nn1)c1ccccc1,.,.,.,.,.,.,/,/
C=CCn1c(=S)[nH]c2cc(C(=O)Nc3ccc(OC)c(OC)c3)ccc2c1=O,.,10,.,.,.,.,.,.
Clc1ccccc1-c1cnc2sc(NCc3ccc4c(c3)OCO4)nn12,/,22,.,.,.,/,13,.
COc1ccc(N2C(=O)c3n[nH]c(C)c3C2c2ccc(F)cc2)cc1 (stereo unspecified),/,/,/,/,.,/,/,/
NC(CCc1ccccc1)c1csc(NC(=O)Nc2ccccc2Oc2ccccc2)n1 (stereo unspecified),/,18,.,.,.,/,.,25
COc1ccc(CN(C)C(=O)CNC(=O)c2ccc3ccccc3c2)c(OC)c1,.,.,.,.,.,.,/,/
O=C(N1CCOCCOc2ccccc2OCCOCC1)C(F)(F)F,.,.,.,.,.,.,/,/
C=CCn1c(COc2ccccc2)nnc1SCC(=O)Nc1ccc(S(=O)(=O)Nc2cc(C)nc(C)n2)cc1,/,/,/,/,.,/,/,/
COc1ccc(-c2ccc3c(c2)S(=O)(=O)c2cccc(C(=O)NCc4cc(C)oc4C(F)(F)F)c2C3=O)cc1OC,.,12,.,.,/,.,27,.
O=C(O)c1cc(-c2ccc(-c3ccc(F)cc3)o2)nc2ccccc12,.,.,.,.,.,.,/,/
CCn1nc(C(=O)NCc2ccco2)c(Cl)c1Cl,.,.,.,.,.,.,/,/
SMILES,NTR1 ag,MC4R ag barr,MC4R antagonist,Exocytosis inh,HGIII-sPLA2 inh,Bfl-1 A1 inh,MC4R barr ag,MOR-DOR barr ag
COC(=O)[C@]12C[C@H](CC(=O)NCc3cccs3)C(=O)N(Cc3cccc4ccccc34)C1=C[C@H](COCc1ccccc1)O[C@@H]2C,/,/,/,/,.,/,/,/
CCOC(=O)Cc1ccc(Nc2nc3cc(-c4sccc4C)sc3c(=O)n2C)cc1,/,14,.,.,.,/,.,.
Cc1cc(OC(C)C(=O)NCc2ccccn2)c2c(C)c(Cc3ccccc3)c(=O)oc2c1 (stereo unspecified),.,11,.,.,.,.,.,.
Cc1ccc2nc(N(CCN(C)C)C(=O)c3ccc4c(c3)OCCO4)sc2c1,.,.,.,.,.,.,/,/
COc1cccc(C2(c3cccc(OC)c3)CC2C(=O)Nc2cccc3ccccc23)c1 (stereo unspecified),.,9.6,.,.,.,.,.,.
NC(=S)N/N=C1\CC(c2ccc3c(c2)OCCCO3)Oc2ccc(F)cc21 (stereo unspecified),.,.,.,.,.,.,/,/
COc1ccc(C(=O)OCCN2CCN(C3CN(Cc4cn(Cc5ccccc5C(F)(F)F)nn4)S(=O)(=O)C3)CC2)cc1OC (stereo unspecified),/,/,/,/,.,/,/,/
Cc1cccc(C)c1OCc1cc(C(=O)NCC2CCCCC2)no1,.,11,.,.,.,.,.,.
COc1cc(OC)nc(Nc2nc(C(N)Cc3ccc(C(F)(F)F)cc3)cs2)n1 (stereo unspecified),/,29,.,.,.,/,.,.
Cc1cc(C)nc(Nc2nc(C(N)Cc3ccc(Cl)cc3)cs2)n1 (stereo unspecified),/,9.8,.,.,.,/,28,.
O=C(/C=C/c1cc([N+](=O)[O-])ccc1OC(F)F)Nc1cccc(OC(F)F)c1,.,20.2,.,.,.,.,.,.
COc1ccc(CCn2c(C)cc(C(=O)COC(=O)c3ccc(O)cc3O)c2C)cc1,/,25,.,.,.,/,9.3,.
COCCCNC(=O)CCc1nc(-c2ccccc2Cl)no1,.,.,.,.,.,.,/,/
COc1ccc(/C(C)=N/OCC(=O)N=Nc2c(O)[nH]c3ccccc23)cc1,.,13.6,.,.,.,.,10.9,.
Cc1ccc(O)c(NC(=S)NC(=O)c2ccc(-c3ccc(Cl)cc3)o2)c1,.,.,.,.,.,.,/,/
CCC(C)(C)c1ccc(OCCCC[n+]2cccc(C)c2C)c(C(C)(C)CC)c1,.,23,.,.,.,.,22,.
O=C(COn1nnc2ccc(Cl)cc21)NC12CC3CC(CC(C3)C1)C2,.,13,.,.,.,.,.,.
CC(C)=CCC/C(C)=C/CNCC(=O)N1c2ccccc2[C@]2(C)C[C@@H]3C(=O)N(C/C=C(\C)CCC=C(C)C)CC(=O)N3[C@H]12,/,/,/,/,.,/,/,/
C[C@@H]1CN([C@@H](C)CO)C(=O)CCCn2nncc2CO[C@H]1CN(C)C(=O)Nc1ccc(N2CCN(C)CC2)cc1,/,/,/,/,.,/,/,/
C[C@H]1[C@H](c2ccccc2)Oc2cccc(NCCc3ccccc3)c2S(=O)(=O)N1Cc1cccc(F)c1,/,/,/,/,.,/,/,/
Cc1cc(OC(C)C(=O)NCc2ccccn2)c2c(C)cc(=O)oc2c1 (stereo unspecified),.,.,.,.,.,.,/,/
Cn1c(CSCc2ccccc2Cl)n[nH]c1=S,.,.,.,.,.,.,/,/
